Data set [1] relates to Plasmodium falciparum. The data set can be described thus: Inhibition of Plasmodium falciparum K1 growth as reduced [3H]hypoxanthine incorporation. The data set is classed as functional. The settings on record: K1, 72 h, read-out: ED50 (the source's name). The method in brief:
(§1)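 Inhibitor in DMSO was added to P. falciparum culture (0.5% parasitemia, 0.5% hematocrit) in RPMI-1640 with 20% human A+ plasma. Cultures were held 48 h at 37 °C under 5% CO2/5% O2/90% N2, then pulsed with [8-3H]hypoxanthine (0.3 μCi) for 24 h more. Cells were harvested and counted by β-scintillation. Background from uninfected RBCs was subtracted, with DMSO set as 100%. ED50 was obtained by linear regression.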

The target in data set [2] is T1, Protein farnesyltransferase (PFT) (Plasmodium falciparum) (UniProt Q5EI73+Q5EI74). The data set is described as follows: Inhibition of Plasmodium falciparum PFT at 5 nM.
In data set [3] the target is T1, Protein farnesyltransferase (PFT) (Plasmodium falciparum). The data set is described as follows: Inhibition of Plasmodium falciparum PFT at 50 nM.
For data set [4], the system named is Plasmodium falciparum. The data set is described as follows: Inhibition of Plasmodium falciparum 3D7 growth as reduced [3H]hypoxanthine incorporation. It counts as functional. The settings on record: 3D7, 72 h, read-out: ED50 (the source's name). The method in brief:
as §1

Data set [5] concerns the target T1, Protein farnesyltransferase (PFT) (Plasmodium falciparum). The data set can be described thus: Selectivity for inhibition of Plasmodium falciparum PFT over rat PFT. It counts as protein-complex assay.
In data set [6] the target is T2, Protein farnesyltransferase (PFT) (Plasmodium falciparum, UniProt Q5EI73+Q5EI74).
T2 sequence (Q5EI73 whole entry): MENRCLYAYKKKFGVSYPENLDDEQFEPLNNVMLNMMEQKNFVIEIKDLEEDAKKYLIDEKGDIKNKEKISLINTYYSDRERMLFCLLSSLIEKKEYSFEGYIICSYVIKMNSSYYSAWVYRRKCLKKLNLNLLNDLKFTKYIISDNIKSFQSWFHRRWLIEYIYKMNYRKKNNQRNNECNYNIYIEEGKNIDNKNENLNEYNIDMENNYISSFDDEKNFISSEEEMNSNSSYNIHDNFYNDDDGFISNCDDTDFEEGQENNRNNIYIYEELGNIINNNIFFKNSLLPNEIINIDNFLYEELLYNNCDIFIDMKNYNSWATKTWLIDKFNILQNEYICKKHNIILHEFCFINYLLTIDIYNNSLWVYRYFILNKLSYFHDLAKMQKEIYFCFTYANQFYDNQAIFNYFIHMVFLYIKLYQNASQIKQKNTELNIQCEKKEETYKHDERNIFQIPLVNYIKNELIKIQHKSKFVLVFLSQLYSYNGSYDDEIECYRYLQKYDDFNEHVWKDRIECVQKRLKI
T2 sequence (Q5EI74 whole entry): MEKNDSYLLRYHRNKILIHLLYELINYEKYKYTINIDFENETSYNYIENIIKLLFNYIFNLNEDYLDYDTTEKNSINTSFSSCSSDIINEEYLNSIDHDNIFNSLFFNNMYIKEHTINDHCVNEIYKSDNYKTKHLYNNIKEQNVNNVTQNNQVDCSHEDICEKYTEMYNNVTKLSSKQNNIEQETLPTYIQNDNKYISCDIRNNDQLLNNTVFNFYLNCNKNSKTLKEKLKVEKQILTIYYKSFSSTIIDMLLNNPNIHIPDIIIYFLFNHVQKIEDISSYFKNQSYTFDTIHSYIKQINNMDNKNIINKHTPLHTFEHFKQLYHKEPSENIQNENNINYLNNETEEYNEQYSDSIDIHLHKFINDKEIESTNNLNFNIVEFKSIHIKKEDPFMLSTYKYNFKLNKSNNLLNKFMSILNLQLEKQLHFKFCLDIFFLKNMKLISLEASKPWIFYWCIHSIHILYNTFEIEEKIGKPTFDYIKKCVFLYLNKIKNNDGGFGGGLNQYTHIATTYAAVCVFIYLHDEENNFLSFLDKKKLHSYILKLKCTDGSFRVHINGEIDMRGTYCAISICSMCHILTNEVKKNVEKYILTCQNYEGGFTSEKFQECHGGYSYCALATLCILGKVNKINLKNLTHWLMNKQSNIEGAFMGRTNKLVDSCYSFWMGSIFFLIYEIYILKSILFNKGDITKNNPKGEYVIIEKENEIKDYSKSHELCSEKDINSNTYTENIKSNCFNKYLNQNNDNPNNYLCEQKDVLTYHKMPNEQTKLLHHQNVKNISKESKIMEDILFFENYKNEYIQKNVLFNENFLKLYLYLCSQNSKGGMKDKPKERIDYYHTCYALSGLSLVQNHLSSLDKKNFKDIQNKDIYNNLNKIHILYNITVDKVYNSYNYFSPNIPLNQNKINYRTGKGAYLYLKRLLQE
The data set can be described thus: Inhibition of Plasmodium falciparum PFT. It counts as protein-complex assay.

A short description of data set [7]: Apparent permeability in Caco-2 cells. It counts as ADME, cell-based. The note with it: human. (Passage across Caco-2 layers is used to estimate intestinal permeability.)
Data set [8] in a line: AUC in mouse at 50 mg/kg, po. The data set is classed as ADME, organism-based. On the set-up: dose 50 mg/kg, route oral. The settings on record: plasma. The method, boiled down:
(§2)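 Oral gavage at 50 mg/kg in 90% saline, 3% ethanol, 7% Tween; inhibitor concentration in plasma followed over 5 h. Values are averages of three animals per species (mice or rats). Reported parameters are AUC, Cmax, Tmax and elimination t1/2.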

A short description of data set [9]: Half life in mouse at 50 mg/kg, po. It counts as ADME, organism-based. The note with it: in vivo, read-out: beta t1/2. Set-up: dose 50 mg/kg, route oral. The method, boiled down: as §2
The nature of data set [10]: Cmax in mouse at 50 mg/kg, po. It counts as ADME, organism-based. Set-up: dose 50 mg/kg, route oral. The settings on record: in vivo. The method, boiled down: as §2
Data set [11] can be described thus: Tmax in mouse at 50 mg/kg, po. The data set is classed as ADME, organism-based. Set-up: dose 50 mg/kg, route oral. The settings on record: in vivo. The method in brief:
as §2

The species named for the next data set is Mus musculus. The data set can be described thus: Half life in mouse liver microsome. It counts as ADME. The settings on record: microsomes. The method, boiled down: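 Pooled female liver microsomes were preincubated at 37 °C for 10 min in phosphate buffer with MgCl2, EDTA, an NADPH regenerating system and glucose-6-phosphate dehydrogenase. Inhibitor was then added in DMSO. Samples were quenched with acetonitrile plus internal standard at set time points and frozen at −20 °C. Parent and metabolites were quantified by LC/MS to give t1/2.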

Data set [12] is described as follows: AUC in rat at 50 mg/kg, po. It counts as ADME, organism-based. Set-up: dose 50 mg/kg, route oral. The settings on record: plasma. The method, boiled down:
as §2

Data set [13] is described as follows: Cmax in rat at 50 mg/kg, po. It counts as ADME, organism-based. Set-up: dose 50 mg/kg, route oral. The note with it: in vivo. The method, boiled down: as §2

Where only a bound is given, the exact number is not on record here.

As usually defined, the inhibition is the percentage by which the read-out fell short of the control. Lower therefore signals a response near the control. For the molecule `Cn1cnc(S(=O)(=O)N(CCN(Cc2cncn2C)c2ccc(C#N)cc2)Cc2cccc(-n3cccc3)c2)c1`, the EC50 in the data set with Plasmodium falciparum [1] amounted to 4000 nM; with Plasmodium falciparum [4] it was 2500 nM. The inhibition in data set [2] amounted to 37%; in [3], 74%.
As usually defined, the IC50 is the point on the concentration scale where inhibition reaches its midpoint. A low value points to greater potency. Consider `Cn1cnc(S(=O)(=O)N(CCN(Cc2cncn2C)c2ccc(Br)cc2)Cc2ccccn2)c1`, for which, in data set [5], the Selectivity ratio worked out at 44. In data set [6], this molecule returned an IC50 of 1.9 nM.
As usually defined, the Papp is a coefficient for how fast a substance crosses the barrier. With `Cn1cnc(S(=O)(=O)N(CCN(Cc2cncn2C)c2ccc(C#N)cc2)CC2CCCCC2)c1`, the Papp in [7] came to 1.5 ×10⁻⁶ cm/s. For the same molecule, the inhibition in data set [2] was 63%; in data set [3], 93%. Besides, the Selectivity ratio in [5] amounted to 1.7. The molecule further had an IC50 in data set [6] of 4.5 nM.
In general, AUC refers to concentration integrated over time. The Cmax is the peak of the concentration-time curve. In general, Tmax refers to the time at which the peak concentration occurs. Take `Cn1cnc(S(=O)(=O)N(CCN(Cc2cncn2C)c2ccc(C#N)cc2)Cc2ccccc2)c1`: in data set [8], the AUC is 1.87 µM·h. Also, in the data set with Plasmodium falciparum [1], the EC50 was 367 nM. Also, the inhibition in data set [2] came to 86%; in [3] it was 98%. The half-life in data set [9] is 95.9 min. In data set [10], the Cmax was found to be 740 nM. Besides, the time to peak (Tmax) in data set [11] was 30 min.
As to `Cn1cnc(S(=O)(=O)N(CCN(Cc2cncn2C)c2ccc(C#N)cc2)CC(=O)NC(C)(C)C)c1`, the inhibition turned out to be 4% in data set [2] and 6% in data set [3]. The IC50 in [6] was above 1000 nM.
For the molecule `Cn1cnc(S(=O)(=O)N(CCN(Cc2cncn2C)c2ccc(C#N)cc2)Cc2cccc(C#N)c2)c1`, the EC50 in the data set on Plasmodium falciparum [1] amounted to 1800 nM; in the data set on Plasmodium falciparum [4], 350 nM. In addition, the inhibition in data set [2] turned out to be 45%; in data set [3], 89%.
On to `Cc1cccc(CN(CCN(Cc2cncn2C)c2ccc(C#N)cc2)S(=O)(=O)c2cn(C)cn2)c1`, for which the EC50 with Plasmodium falciparum [1] was 1000 nM; in the data set with Plasmodium falciparum [4], 300 nM. Moreover, the inhibition in [2] was 61%; in data set [3], 94%.
Turning to `Cn1cncc1CN(CCN(Cc1ccccc1)S(=O)(=O)c1ccccn1)c1ccc(C#N)cc1`, the values for the inhibition in data set [2] and in data set [3] were 64% and 95%, respectively. For the same molecule, the Tmax in [11] was 30 min.
Regarding `Cn1cnc(S(=O)(=O)N(CCN(Cc2cncn2C)c2ccc(C#N)cc2)Cc2ccc(-c3ccccc3)cc2)c1`, the inhibition in [2] came out at 10%; in [3], 19%. Besides, the Selectivity ratio in data set [5] was determined as 3.7. Moreover, the T1/2 in the data set filed under Mus musculus was 3 min. In data set [6], this molecule showed a concentration for half-maximal inhibition (IC50) of 240 nM.
With `Cn1cnc(S(=O)(=O)N(CCN(Cc2cncn2C)c2ccc(C#N)cc2)Cc2ccc(C#N)cc2)c1`, the inhibition is 24% in [2] and 48% in data set [3]. In addition, in data set [5], the Selectivity ratio was found to be 3.7. The IC50 in data set [6] was 95 nM.
Consider `Cn1cnc(S(=O)(=O)N(CCN(Cc2cncn2C)c2ccc(C#N)cc2)Cc2ccccn2)c1`, for which the inhibition stood at 64% in data set [2] and 93% in data set [3]. For the same molecule, the 50% inhibitory concentration (IC50) in [6] was found to be 2.1 nM.
For `CN(C)c1cccc2c(S(=O)(=O)N(CCN(Cc3cncn3C)c3ccc(C#N)cc3)Cc3ccccc3)cccc12`, the inhibition in [2] is 6%; in [3], 29%. Further, the Selectivity ratio in data set [5] stood at 3.3. The molecule also gave a half-maximal inhibitory concentration (IC50) in [6] of 55 nM.
`Cn1cnc(S(=O)(=O)N(CCN(Cc2cncn2C)c2ccc(Br)cc2)Cc2ccccc2)c1`: the inhibition turned out to be 70% in data set [2] and 95% in data set [3]. In data set [6], half-maximal inhibition (IC50) required 2 nM.
`Cn1cncc1CN(CCN(Cc1ccccc1)S(=O)(=O)c1ccccc1)c1ccc(C#N)cc1`: the inhibition in [2] turned out to be 18%; in [3], 69%. Further, the Selectivity ratio in data set [5] came out at 1.5. In addition, the IC50 in data set [6] stood at 8.9 nM.
Molecule `Cc1ccccc1CN(CCN(Cc1cncn1C)c1ccc(C#N)cc1)S(=O)(=O)c1cn(C)cn1` showed an AUC in data set [12] of 1.72 µM·h. In [13], this molecule displayed a Cmax of 1050 nM. Also, the results for the inhibition in data set [2] and in [3] were 95% and 99%, respectively. The same molecule gave a concentration for half-maximal inhibition (IC50) in data set [6] of 0.6 nM. Besides, the Tmax in data set [11] is 40 min.
`Cc1ccccc1CN(CCN(Cc1cncn1C)c1ccc(-c2ccccc2)cc1)S(=O)(=O)c1cn(C)cn1`: the EC50 in the data set on Plasmodium falciparum [1] stood at 2600 nM. In addition, the inhibition turned out to be 49% in [2] and 85% in [3]. Besides, the midpoint of inhibition in [6], the IC50, lay at 8 nM.
Consider `Cn1cnc(S(=O)(=O)N(CCN(Cc2cncn2C)c2ccc(C#N)cc2)Cc2cccc(-c3ccccc3)c2)c1`, for which the inhibition in data set [2] was determined as 56%; in data set [3], 93%.

These data come from ChEMBL document CHEMBL1137254, “Structurally simple, potent, Plasmodium selective farnesyltransferase inhibitors that arrest the growth of malaria parasites” (J Med Chem, 2006).
